# Results gathered from unrelated publications.
# CSNK1A1: Casein kinase I isoform alpha (CSNK1A1, Homo sapiens, UniProt P48729)
# SETD7: Histone-lysine N-methyltransferase SETD7 (SETD7, Homo sapiens, UniProt Q8WTS6)
# HSD11B1: 11-beta-hydroxysteroid dehydrogenase 1 (HSD11B1, Homo sapiens, UniProt P28845)
# SLC10A2: Ileal sodium/bile acid cotransporter (SLC10A2, Homo sapiens, UniProt Q12908)
# MMP2: 72 kDa type IV collagenase (MMP2, Homo sapiens, UniProt P08253)
# CNR2: Cannabinoid receptor 2 (CNR2, Homo sapiens, UniProt P34972)
Compound,target,test,system,setting,inhibition [%]
CCN1CCN(Cc2ccc(NC(=O)c3ccc(C)c(/C=C/c4cnc5[nH]ccc5c4OC)c3)cc2C(F)(F)F)CC1,CSNK1A1,"target engagement in cells, inhibitor, chemoproteomics",A-375,5 µM,-58.8
Cc1cc(-c2ccc(/N=N/c3ccc4c(S(=O)(=O)O)cc(S(=O)(=O)O)c(N)c4c3O)c(C)c2)ccc1/N=N/c1ccc2c(S(=O)(=O)O)cc(S(=O)(=O)O)c(N)c2c1O,SETD7,cell-free assay,,10 µM,101
Ic1cccc2cnccc12,"Protein mono-ADP-ribosyltransferase PARP6 (PARP6, Homo sapiens, UniProt Q2NL67)","enzyme activity, inhibitor",,10 µM,11
CN(C)CCCN1c2ccccc2Sc2ccc(Cl)cc21,HSD11B1,"enzyme activity, inhibitor",,"20 µM, lysate",< 40
NS(=O)(=O)c1cc2c(cc1Cl)N=CNS2(=O)=O,SLC10A2,"transporter uptake, inhibitor, radiometric",,1 mM,25.3
CC(C)c1ncccc2nc(N)nc1-2,MMP2,"enzyme activity, inhibitor",,50 µM,52
N#Cc1cc(Cn2c(N3CCCC3)nc3ccccc32)ccc1F,"D(1B) dopamine receptor (DRD5, Homo sapiens, UniProt P21918)",ligand displacement,,10 µM,48.7
NS(=O)(=O)c1cc2c(cc1C(F)(F)F)NC(Cc1ccccc1)NS2(=O)=O (stereo not drawn),SLC10A2,"transporter uptake, inhibitor, radiometric",,1 mM,64.5
CN1CC(Oc2cnc(C#N)cc2-c2ccn3nc(NC(=O)C4CC4)cc3c2)C1,"Cyclin-dependent kinase-like 3 (CDKL3, Homo sapiens, UniProt Q8IVW4)","enzyme activity, inhibitor",,1 µM,1
CC(=O)N[C@H]1CSSC[C@@H](C(=O)N[C@@H](Cc2c[nH]c3ccccc23)C(N)=O)NC(=O)[C@H](Cc2ccccc2)NC(=O)[C@H](CCCNC(=N)N)NC1=O,"Melanocortin receptor 5 (MC5R, Homo sapiens, UniProt P33032)","ligand displacement, radioligand",,"10 µM, 40 min",0
CCN(c1cc(C#CCN2CCOCC2)cc(C(=O)NCc2c(C)cc(C)[nH]c2=O)c1C)[C@H]1CC[C@H](N(C)CCOC)CC1,"Histone-lysine N-methyltransferase SUV39H1 (SUV39H1, Homo sapiens, UniProt O43463)","enzyme activity, inhibitor",,1 µM,11
C=CC1=C(C)c2cc3[nH]c(cc4nc(cc5[nH]c(cc1n2)c(C)c5CCC(=O)O)C(CCC(=O)O)=C4C)c(C)c3C=C,SETD7,cell-free assay,,10 µM,34
Cc1ccc(Nc2nccc(N(C)c3ccc4c(C)n(C)nc4c3)n2)cc1S(N)(=O)=O,"G protein-coupled receptor kinase 5 (GRK5, Homo sapiens, UniProt P34947)","enzyme activity, inhibitor",,0.3 µM,-6
O=C(NC[C@H]1CN(c2ccc(N3CCOCC3=O)cc2)C(=O)O1)c1ccc(Cl)s1,"Coagulation factor X (F10, Homo sapiens, UniProt P00742)","enzyme activity, inhibitor, absorbance",,0.1 µM,88.6
CCCN(CCC)S(=O)(=O)c1ccc(C(=O)O)cc1,SLC10A2,"transporter uptake, inhibitor, radiometric",,1 mM,47.4
O=C1C=CC(=O)c2c(O)cccc21,SETD7,cell-free assay,,10 µM,13
CN1CCN(CCCOc2ccc(=O)n(-c3ccc(Cl)c(Cl)c3)n2)CC1,CNR2,ligand displacement,,1 µM,27.4
COc1cc(NC(C)CCCN)c2ncccc2c1 (stereo not drawn),SETD7,cell-free assay,,10 µM,-19
CN(C)C1CCN(CC#Cc2nn(C3CCCC3)c3nc(NCc4ccccc4)ncc23)C1 (stereo not drawn),CSNK1A1,"enzyme activity, inhibitor, FRET",,10 µM,1
CCCCC(CC)CNC(=N)NC(=N)NCCCCCCNC(=N)NC(=N)NCC(CC)CCCC (stereo not drawn),SETD7,cell-free assay,,10 µM,-110
C[C@@H](O)[C@H]1C(=O)N2C(C(=O)O)=C(S[C@@H]3CN[C@H](C(=O)N(C)C)C3)[C@H](C)[C@H]12,SLC10A2,"transporter uptake, inhibitor, radiometric",,1 mM,< 10
COc1cc(NC(C)=O)c(Cl)cc1C(=O)Nc1nccs1,"Beta-2 adrenergic receptor (ADRB2, Homo sapiens, UniProt P07550)",cell-free assay,,10 µM,-8.3
CCCCc1oc2ccccc2c1C(=O)c1cc(I)c(OCCN(CC)CC)c(I)c1,HSD11B1,"enzyme activity, inhibitor",,"20 µM, lysate",< 40
O=C(O)CCCCCCCCCCCC[C@@H]1C=CCC1,SETD7,cell-free assay,,10 µM,-48
O=C(O)c1ncccc1O,MMP2,"enzyme activity, inhibitor, fluorescence",,1 mM,~50
NS(=O)(=O)c1cc2c(cc1Cl)NCNS2(=O)=O,SLC10A2,"transporter uptake, inhibitor, radiometric",,1 mM,25.8
C=C(CC)C(=O)c1ccc(OCC(=O)O)c(Cl)c1Cl,HSD11B1,"enzyme activity, inhibitor",,"20 µM, lysate",< 40
C=CCSCC1Nc2cc(Cl)c(S(N)(=O)=O)cc2S(=O)(=O)N1 (stereo not drawn),SLC10A2,"transporter uptake, inhibitor, radiometric",,1 mM,57.9
O=C(c1ccc(Cl)cc1)N(Cc1ccccc1)C1CCCCC1,CNR2,cell-free assay,,10 µM,41.6
Cc1cn([C@H]2C[C@H](N=[N+]=[N-])[C@@H](CO)O2)c(=O)[nH]c1=O,SLC10A2,"transporter uptake, inhibitor, radiometric",,1 mM,< 10
O=C1C=C2CC3(O)COc4c(ccc(O)c4O)C3=C2C=C1O (stereo not drawn),SETD7,cell-free assay,,10 µM,28
CCCCNc1cc(C(=O)O)cc(S(N)(=O)=O)c1Oc1ccccc1,SLC10A2,"transporter uptake, inhibitor, radiometric",,1 mM,78.1
O=C(O)c1cc(O)c2c(c1)[C@H]([C@H]1c3cc(C(=O)O)cc(O)c3C(=O)c3c(O[C@@H]4O[C@H](CO)[C@@H](O)[C@H](O)[C@H]4O)cccc31)c1cccc(O[C@@H]3O[C@H](CO)[C@@H](O)[C@H](O)[C@H]3O)c1C2=O,SETD7,cell-free assay,,10 µM,36
